Experiments:
[1] = biological target: 72 kDa type IV collagenase (Homo sapiens, UniProt P08253); assay: Inhibition of MMP2 by microtiter plate fluorimetric assay
How it was run: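 Substrate was succinylated gelatin, in 50 mM sodium borate buffer, pH 8.5. Compound and enzyme were preincubated 30 min at 37 °C, then incubated another 60 min at 37 °C after substrate addition. Controls were a 100% group without compound and a blank with enzyme only.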

Aminopeptidase N = Aminopeptidase N (Homo sapiens, UniProt P15144); assay: Inhibition of aminopeptidase N by microtiter plate fluorimetric assay; details: in the assay text read “spectrophotometric” for “fluorimetric”
How it was run: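 Substrate was L-leucine p-nitroanilide, in 50 mM sodium phosphate buffer, pH 7.2. Enzyme and compound were preincubated 30 min at 37 °C, then incubated 60 min at 37 °C with substrate. OD405 was read. Inhibition % = [OD(100%) − OD(compound)]/[OD(100%) − OD(blank)] × 100, where 100% has no compound and blank has enzyme only.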

Chain of 72 kDa type IV collagenase (P08253 whole entry): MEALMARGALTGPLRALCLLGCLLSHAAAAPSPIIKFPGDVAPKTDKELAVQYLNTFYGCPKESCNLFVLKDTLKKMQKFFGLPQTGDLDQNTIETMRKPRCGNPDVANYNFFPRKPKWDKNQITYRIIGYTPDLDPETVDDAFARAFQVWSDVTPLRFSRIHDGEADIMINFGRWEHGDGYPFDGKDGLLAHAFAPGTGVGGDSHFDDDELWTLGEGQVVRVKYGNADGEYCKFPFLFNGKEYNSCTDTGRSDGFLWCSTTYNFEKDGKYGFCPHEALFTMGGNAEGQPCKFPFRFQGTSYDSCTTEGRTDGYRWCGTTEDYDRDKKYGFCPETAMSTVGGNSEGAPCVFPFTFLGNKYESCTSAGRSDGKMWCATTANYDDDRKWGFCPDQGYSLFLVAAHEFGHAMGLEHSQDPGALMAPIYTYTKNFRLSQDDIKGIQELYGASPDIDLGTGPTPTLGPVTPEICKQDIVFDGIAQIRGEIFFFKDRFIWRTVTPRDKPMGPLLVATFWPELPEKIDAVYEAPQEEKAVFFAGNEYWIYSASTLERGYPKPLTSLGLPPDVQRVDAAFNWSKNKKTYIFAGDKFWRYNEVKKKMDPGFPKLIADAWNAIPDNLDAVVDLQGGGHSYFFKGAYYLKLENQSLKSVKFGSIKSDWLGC
Chain of Aminopeptidase N (P15144 whole entry): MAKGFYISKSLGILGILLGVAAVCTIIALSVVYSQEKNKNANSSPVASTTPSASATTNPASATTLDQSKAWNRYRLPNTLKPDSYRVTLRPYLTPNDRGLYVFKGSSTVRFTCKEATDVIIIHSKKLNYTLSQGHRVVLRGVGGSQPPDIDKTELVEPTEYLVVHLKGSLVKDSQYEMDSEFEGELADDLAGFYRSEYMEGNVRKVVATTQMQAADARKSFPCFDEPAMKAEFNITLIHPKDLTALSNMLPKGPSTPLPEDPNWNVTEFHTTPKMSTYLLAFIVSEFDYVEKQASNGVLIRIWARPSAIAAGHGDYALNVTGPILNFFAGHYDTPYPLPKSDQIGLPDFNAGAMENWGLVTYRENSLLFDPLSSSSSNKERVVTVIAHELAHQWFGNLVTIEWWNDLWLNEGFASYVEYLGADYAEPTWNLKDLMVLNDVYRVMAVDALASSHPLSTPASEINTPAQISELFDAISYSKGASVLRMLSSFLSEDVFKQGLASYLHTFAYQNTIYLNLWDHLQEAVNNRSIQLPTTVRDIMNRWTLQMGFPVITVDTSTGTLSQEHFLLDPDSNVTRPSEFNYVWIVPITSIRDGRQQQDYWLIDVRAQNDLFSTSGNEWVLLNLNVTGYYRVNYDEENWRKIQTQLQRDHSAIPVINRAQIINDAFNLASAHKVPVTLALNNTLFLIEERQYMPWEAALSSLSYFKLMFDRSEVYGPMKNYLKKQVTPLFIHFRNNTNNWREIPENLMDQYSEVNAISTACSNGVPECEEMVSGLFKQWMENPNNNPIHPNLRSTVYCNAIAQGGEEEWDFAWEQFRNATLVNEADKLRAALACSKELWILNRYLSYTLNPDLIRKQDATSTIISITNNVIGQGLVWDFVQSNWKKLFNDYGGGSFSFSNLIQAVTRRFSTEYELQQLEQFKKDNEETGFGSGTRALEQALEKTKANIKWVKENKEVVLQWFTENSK

| IC50 [1] | IC50 (Aminopeptidase N) | Compound |
| --- | --- | --- |
| 2.2 µM | 74.8 µM | COC(=O)[C@@H]1C[C@H](NC(=O)c2ccncc2)CN1C(C)=O |
| 1.5 µM | 24.1 µM | COC(=O)[C@@H]1C[C@H](N)CN1C(C)=O |
| 2.6 µM | 73.7 µM | COC(=O)[C@@H]1C[C@H](N=[N+]=[N-])CN1C(C)=O |
| 1.6 µM | 233 µM | COC(=O)[C@@H]1C[C@H](NC(=O)/C=C/c2ccccc2)CN1C(=O)CCc1ccc(OC)c(OC)c1 |
| 1.1 µM | 46.6 µM | COC(=O)[C@@H]1C[C@@H](OS(C)(=O)=O)CN1C(=O)/C=C/c1ccc(OC)c(OC)c1 |
| 0.001 µM | 33.5 µM | COc1cc(C(=O)N[C@H]2C[C@@H](C(=O)NO)N(C(C)=O)C2)cc(OC)c1OC |
| 0.005 µM | 29.8 µM | CC(=O)N1C[C@@H](NC(=O)c2cccnc2)C[C@H]1C(=O)NO |
| 2.7 µM | 123 µM | COC(=O)[C@@H]1C[C@H](NC(=O)c2ccccc2)CN1C(C)=O |
| 4.2 µM | 122 µM | COC(=O)[C@@H]1C[C@H](NC(=O)c2ccc(Cl)cc2)CN1C(C)=O |
| 2.1 µM | 82.6 µM | COC(=O)[C@@H]1C[C@H](NC(=O)c2cnccn2)CN1C(C)=O |
| 5.2 µM | 72.3 µM | COC(=O)[C@@H]1C[C@H](NC(=O)c2ccc([N+](=O)[O-])cc2)CN1C(C)=O |
| 1 µM | 78.4 µM | COC(=O)[C@@H]1C[C@H](NC(=O)c2cccnc2)CN1C(C)=O |
| 0.004 µM | 56.1 µM | CC(=O)N1C[C@@H](NC(=O)/C=C/c2ccccc2)C[C@H]1C(=O)NO |
| 0.011 µM | 96.6 µM | COc1ccc(CCC(=O)N2C[C@@H](NC(=O)/C=C/c3ccccc3)C[C@H]2C(=O)NO)cc1OC |
| 0.109 µM | 121 µM | COC(=O)CNC(=O)[C@@H]1C[C@H](NC(=O)c2cc(OC)c(OC)c(OC)c2)CN1C(C)=O |
| 2.9 µM | 81.8 µM | COC(=O)[C@@H]1C[C@@H](O)CN1C(=O)/C=C/c1ccc(OC)c(OC)c1 |
| 0.3 µM | 30.4 µM | COC(=O)[C@@H]1C[C@@H](OS(=O)(=O)c2ccc(C)cc2)CN1C(C)=O |
| 3 µM | 137 µM | COC(=O)[C@@H]1C[C@H](NC(=O)c2cccnc2)CN1C(=O)/C=C/c1ccc(OC)c(OC)c1 |
| 3.4 µM | 71.3 µM | COC(=O)[C@@H]1C[C@H](N=[N+]=[N-])CN1C(=O)/C=C/c1ccc(OC)c(OC)c1 |
| 2.1 µM | 68.4 µM | COC(=O)[C@@H]1C[C@H](N)CN1C(=O)CCc1ccc(OC)c(OC)c1 |
| 2 µM | 38.6 µM | COC(=O)[C@@H]1C[C@@H](O)CN1C(C)=O |
|  | 70.6 µM | COC(=O)[C@@H]1C[C@H](N)CN1C(=O)/C=C/c1ccc(OC)c(OC)c1 |
| 0.1 µM | 135 µM | COC(=O)[C@@H]1C[C@H](NC(=O)/C=C/c2ccccc2)CN1C(C)=O |
| 0.1 µM | 98.4 µM | COC(=O)[C@@H]1C[C@H](NC(=O)c2cc(OC)c(OC)c(OC)c2)CN1C(C)=O |
| 0.012 µM | 62.2 µM | COc1ccc(CCC(=O)N2C[C@@H](NC(=O)c3cccnc3)C[C@H]2C(=O)NO)cc1OC |
| 2.2 µM | 196 µM | COC(=O)[C@@H]1C[C@H](NC(=O)c2cccnc2)CN1C(=O)CCc1ccc(OC)c(OC)c1 |
| 6.1 µM | 149 µM | COC(=O)[C@@H]1C[C@H](NC(=O)c2ccc(Br)cc2)CN1C(C)=O |
| 0.8 µM | 162 µM | COC(=O)[C@@H]1C[C@H](NC(=O)/C=C/c2ccc(OC)c(OC)c2)CN1C(C)=O |
| 0.016 µM | 51.4 µM | COc1cc(C(=O)N[C@H]2C[C@@H](C(=O)O)N(C(C)=O)C2)cc(OC)c1OC |

Reference: ChEMBL document CHEMBL1140993, “Design, synthesis and preliminary evaluation of novel pyrrolidine derivatives as matrix metalloproteinase inhibitors” (Eur J Med Chem, 2008)
